From ChEMBL document CHEMBL1124929, “Indolo[2,1-a]isoquinolines. Syntheses, steroid hormone receptor binding affinities, and cytostatic activity” (1990)

Key:
[1] = biological target: T1, Androgen Receptor (Bos taurus) (UniProt Q5EM59); test: Relative binding affinity(RBA) for 50% displacement of [3H]mibolerone from Androgen receptor compared to testorone
T1 sequence (whole entry): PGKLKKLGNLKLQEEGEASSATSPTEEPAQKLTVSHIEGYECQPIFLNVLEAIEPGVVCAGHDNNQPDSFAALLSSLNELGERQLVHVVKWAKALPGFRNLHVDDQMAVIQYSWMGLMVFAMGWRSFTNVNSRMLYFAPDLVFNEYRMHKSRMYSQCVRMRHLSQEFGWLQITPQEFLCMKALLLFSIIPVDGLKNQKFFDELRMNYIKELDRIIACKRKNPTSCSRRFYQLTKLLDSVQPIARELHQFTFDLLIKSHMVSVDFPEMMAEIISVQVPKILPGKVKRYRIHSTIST
In short: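 Receptor source was calf uterine cytosol (105000g supernatant, 3 mg/mL protein in assay). Buffers were Tris/EDTA pH 7.4, with NaN₃ for ER, molybdate/glycerol for AR, and sucrose for PR. Tracers were 1 nM [³H]estradiol, [³H]mibolerone or [³H]Org 2058. Incubation was at 0–4 °C for 16 h (ER) or 2 h (AR, PR), with 4–6 competitor concentrations. Nonspecific binding used 2 µM of the unlabeled hormone. Separation was by dextran-coated charcoal. RBA is the ratio of IC50 values for hormone and compound ×100, mean of two triplicate experiments.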

[2] = test system: MDA-MB-231; test: Effect on [3H]thymidine incorporation into MDA-MB 231 human breast cancer cells at 1x10E-5 M; type: functional
In short: (§1)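 Cells were seeded at ~2 × 10⁴ per well, treated from the next day in 0.1% DMSO, with DMSO controls. MCF-7 cells were held in charcoal-stripped NCS for 2 weeks, treated for 5 days and re-dosed on day 4. MDA-MB 231 cells were grown in McCoy 5a/10% NCS and treated for 2 days. At the end, 1 µCi [³H]thymidine per well was added for 2 h. Result is % T/C, mean of three experiments × six dishes.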

[3] = test system: MCF7; test: Effect on hormone-dependent MCF-7 human breast cancer cell proliferation at 1x10E-7M; type: functional
In short: (§2)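 Cells were plated at about 2 × 10⁴ per well in six-well dishes. MCF-7 cells were grown in modified improved MEM with 5% NCS, switched to charcoal-treated NCS two weeks before the test, and exposed for 5 days with a re-dose on day 4. MDA-MB 231 cells were grown in McCoy 5a with 10% NCS and exposed for 2 days. Compounds were given 1 day after plating in 0.1% DMSO, with DMSO-matched controls. Read-out was cell number as % T/C, mean of three experiments with six dishes.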

[4] = test system: MCF7; test: Effect on hormone-dependent MCF-7 human breast cancer cell proliferation at 5x10E-6M; type: functional; in short: as §2
[5] = test system: MCF7; test: Effect on [3H]thymidine incorporation into MCF-7 human breast cancer cells at 5x10E-6M; type: functional; in short: as §1
[6] = test system: MCF7; test: Effect on [3H]thymidine incorporation into MCF-7 human breast cancer cells at 1x10E-5 M; type: functional; in short: as §1
[7] = test system: MCF7; test: Effect on hormone-dependent MCF-7 human breast cancer cell proliferation at 1x10E-6M; type: functional; in short: as §2
[8] = test system: MCF7; test: Effect on [3H]thymidine incorporation into MCF-7 human breast cancer cells at 1x10E-6M; type: functional; in short: as §1
[9] = biological target: T2, Estrogen receptor (Mus musculus) (UniProt O08537+P19785); test: Estrogenic activity in uterotrophic assay in immature mice at 125 ug subcutaneous dose; type: functional
In short: (§3)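 Immature female NMRI mice, 20 days old, in groups of 6-10, were dosed sc once daily for three consecutive days. Compounds were given in PEG/0.9% saline 1:1; vehicle controls were included. Animals were killed 24 h after the last dose. Uteri were fixed in Bouin solution and the effect was taken as uterine dry weight (mg)/body weight (g) ×100, given as mean ± SD.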

[10] = biological target: T2, Estrogen receptor (Mus musculus); test: (§4) Estrogenic activity in uterotrophic assay in immature mice at 50.0 ug subcutaneous dose; type: functional; in short: as §3
[11] = biological target: T2, Estrogen receptor (Mus musculus); test: Estrogenic activity in uterotrophic assay in immature mice at 2 ug subcutaneous dose; type: functional; in short: as §3
[12] = biological target: T2, Estrogen receptor (Mus musculus); test: (§5) Estrogenic activity in uterotrophic assay in immature mice at 250 ug subcutaneous dose; type: functional; in short: as §3
[13] = biological target: T2, Estrogen receptor (Mus musculus); test: as §4; type: functional; in short: as §3; remark: listed apart in the source
[14] = biological target: T2, Estrogen receptor (Mus musculus); test: as §5; type: functional; in short: as §3; remark: listed apart in the source
[15] = biological target: T2, Estrogen receptor (Mus musculus); test: Inhibition of 0.4 ug estrone-stimulated uterine growth in mice at 10.0 ug subcutaneous dose; type: functional
In short: (§6)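 Immature 20-day-old female NMRI mice received sc injections on three consecutive days. Each injection held 0.4 µg estrone plus the compound in PEG/saline 1:1. […] Significance was tested by Mann-Whitney U test.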

[16] = biological target: T2, Estrogen receptor (Mus musculus); test: Inhibition of 0.4 ug estrone-stimulated uterine growth in mice at 125 ug subcutaneous dose; p<0.01; type: functional; in short: as §6
[17] = biological target: T3, Androgen receptor (Mus musculus) (UniProt P19091); test: Relative effect on seminal vesicle weight in adult and castrated mice at 10 ug dose; type: functional, tissue-based
T3 sequence (whole entry): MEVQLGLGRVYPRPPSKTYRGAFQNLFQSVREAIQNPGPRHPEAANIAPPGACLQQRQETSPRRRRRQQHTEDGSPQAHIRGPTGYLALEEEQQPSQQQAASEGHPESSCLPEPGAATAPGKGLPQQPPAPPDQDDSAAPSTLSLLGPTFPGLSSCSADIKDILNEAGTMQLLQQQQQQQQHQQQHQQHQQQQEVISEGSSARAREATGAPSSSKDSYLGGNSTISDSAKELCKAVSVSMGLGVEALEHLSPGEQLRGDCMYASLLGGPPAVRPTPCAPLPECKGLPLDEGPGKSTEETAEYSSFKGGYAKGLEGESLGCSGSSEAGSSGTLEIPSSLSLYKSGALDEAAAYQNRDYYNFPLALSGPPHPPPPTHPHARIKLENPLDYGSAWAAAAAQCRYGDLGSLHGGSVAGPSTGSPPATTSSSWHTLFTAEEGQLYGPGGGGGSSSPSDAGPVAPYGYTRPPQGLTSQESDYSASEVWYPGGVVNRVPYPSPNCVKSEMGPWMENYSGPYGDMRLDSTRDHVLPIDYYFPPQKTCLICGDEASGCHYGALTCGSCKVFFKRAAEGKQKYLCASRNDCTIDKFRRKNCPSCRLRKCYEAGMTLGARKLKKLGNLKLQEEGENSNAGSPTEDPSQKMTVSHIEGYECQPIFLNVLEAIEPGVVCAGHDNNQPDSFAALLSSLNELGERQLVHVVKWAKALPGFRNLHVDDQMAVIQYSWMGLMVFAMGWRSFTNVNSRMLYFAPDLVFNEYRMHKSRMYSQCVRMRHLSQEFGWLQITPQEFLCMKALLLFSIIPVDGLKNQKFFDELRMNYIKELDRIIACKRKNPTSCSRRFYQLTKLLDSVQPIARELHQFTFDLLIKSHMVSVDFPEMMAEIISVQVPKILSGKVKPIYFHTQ
In short: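 Adult male mice, 23–25 g, six per group, were used intact or castrated via the scrotal route under ether 5 days before the test. Castrates received 0.3 mg testosterone propionate daily. Compounds were injected daily in olive oil for nine days. Seminal vesicles were taken 24 h later, fixed in Bouin solution, dried overnight at 100 °C and weighed. Result is organ mg/body g ×100; % inhibition = [1 − treated/control] × 100.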

[18] = biological target: T3, Androgen receptor (Mus musculus); test: Inhibition of seminal vesicle weight in intact mice at 10.0 ug

T2 sequence (O08537 whole entry, looked up): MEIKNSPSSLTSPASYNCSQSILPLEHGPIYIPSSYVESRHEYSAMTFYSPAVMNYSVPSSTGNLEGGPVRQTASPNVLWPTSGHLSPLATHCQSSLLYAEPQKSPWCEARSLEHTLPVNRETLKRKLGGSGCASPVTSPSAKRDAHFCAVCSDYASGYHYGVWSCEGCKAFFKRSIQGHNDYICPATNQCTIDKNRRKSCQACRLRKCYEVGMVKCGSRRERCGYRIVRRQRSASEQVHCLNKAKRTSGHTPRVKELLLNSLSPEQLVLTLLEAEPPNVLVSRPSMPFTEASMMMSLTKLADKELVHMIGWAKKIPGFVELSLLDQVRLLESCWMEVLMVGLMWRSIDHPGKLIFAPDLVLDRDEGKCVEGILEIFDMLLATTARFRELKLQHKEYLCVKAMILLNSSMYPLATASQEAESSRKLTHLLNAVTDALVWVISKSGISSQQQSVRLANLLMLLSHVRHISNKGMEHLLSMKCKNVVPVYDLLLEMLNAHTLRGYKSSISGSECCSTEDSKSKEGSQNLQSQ
T2 sequence (P19785 whole entry, looked up): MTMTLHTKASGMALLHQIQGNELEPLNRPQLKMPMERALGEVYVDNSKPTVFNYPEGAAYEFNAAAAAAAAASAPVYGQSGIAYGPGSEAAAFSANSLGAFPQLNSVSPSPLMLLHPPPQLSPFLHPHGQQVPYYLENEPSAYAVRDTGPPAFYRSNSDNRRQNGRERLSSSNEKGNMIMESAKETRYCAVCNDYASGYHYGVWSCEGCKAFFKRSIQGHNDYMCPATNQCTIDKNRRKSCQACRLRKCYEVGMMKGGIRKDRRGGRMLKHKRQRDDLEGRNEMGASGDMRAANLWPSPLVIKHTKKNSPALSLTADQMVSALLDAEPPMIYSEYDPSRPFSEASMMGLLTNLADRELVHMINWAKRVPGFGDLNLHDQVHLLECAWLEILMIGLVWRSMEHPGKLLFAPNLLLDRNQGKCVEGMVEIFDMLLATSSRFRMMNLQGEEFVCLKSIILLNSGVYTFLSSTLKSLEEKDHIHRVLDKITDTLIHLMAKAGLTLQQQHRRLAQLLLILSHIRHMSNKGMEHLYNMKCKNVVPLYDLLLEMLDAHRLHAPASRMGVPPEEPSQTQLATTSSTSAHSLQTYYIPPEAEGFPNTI

CCC1Cc2cc(OC(C)=O)ccc2-c2cc3cc(OC(C)=O)ccc3n21 (stereo not drawn)
RBA [1]: 0.23
T/C [2]: 4%
T/C [3]: 80%
T/C [4]: 10%
T/C [5]: 4%
T/C [6]: 2%
T/C [7]: 45%
T/C [8]: 25%
Effect [9]: 39.5
Effect [10]: 35.8
Effect [11]: 52.3
Effect [12]: 42.6
Effect [13]: 45.7
Effect [14]: 53.4
inhibition [15]: 12.2%
inhibition [16]: 42%
Relative seminal vesicle weight [17]: 132
inhibition [18]: 22%
